Source: PubChem
CAL PDZ FP-1 – human CAL PDZ-peptide interaction inhibition; inhibition, % at 20 µM; 330,000 tested, 0.02% active; Q9HD26; purified CAL PDZ, TMR-peptide fluorescence polarization, 1 h; AID 504414;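 active means highest replicate inhibition of at least 40%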;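 further: plate controls were DMSO neutral control wells for no effect and unlabeled competitor peptide control wells for full effect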
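Assay system – tagged CAL PDZ protein CerCALP, purified · Timing – 1 h at RT · Compound – single point, 20 µM · Measured by – fluorescence polarization from S- and P-plane intensities, G-factor corrected · Evaluation – inhibition from polarization loss · Probe or stimulus – TMR reporter peptide T*-PRC34 · Buffer or medium – pH 7.4 phosphate-saline buffer, reducing agent, detergent, IgG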
PvdQ acylase – blocks Pseudomonas aeruginosa PvdQ acylase activity. 340,000 tested, 0.063% active. AID 488965. purified PvdQ acylase, fluorescence plate reader. inhibition, % at 10 µM; in the data active means inhibition above about 30%, passing the limit was not always enough;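 further: 0% = vehicle neutral wells and 100% = reference inhibitor wells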
Vif imaging – inhibitors of HIV Vif | HEK293T cells, Vif self-association by quenched fluorescence, imaging, 24 h | inhibition, % at 7.49 µM | 340,000 tested, 0.35% active; in the data active means inhibition above about 50%, passing the limit was not always enough
CDK5 inh – CDK5/p35 (human) kinase inhibition; Q00535+Q15078; Recombinant CDK5/p35, ADP-Glo luminescence, 60 min; inhibition, % at 10 µM; 330,000 tested, 0.01% active; AID 488839;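 active means highest replicate inhibition of at least 50% and at least 75% of replicates reaching 50%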;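 further: plate controls were DMSO neutral control for no effect and GW8510 at 10 µM for full effect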
Target sequence (Q00535 whole entry, looked up): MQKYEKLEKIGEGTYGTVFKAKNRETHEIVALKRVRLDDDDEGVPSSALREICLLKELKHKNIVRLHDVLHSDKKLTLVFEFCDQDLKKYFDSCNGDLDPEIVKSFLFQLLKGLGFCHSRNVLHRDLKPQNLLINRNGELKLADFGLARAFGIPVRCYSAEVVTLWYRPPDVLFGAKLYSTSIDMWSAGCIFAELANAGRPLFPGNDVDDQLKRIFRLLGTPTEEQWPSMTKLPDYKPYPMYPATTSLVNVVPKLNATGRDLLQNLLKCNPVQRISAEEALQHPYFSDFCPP
Target sequence (Q15078 whole entry, looked up): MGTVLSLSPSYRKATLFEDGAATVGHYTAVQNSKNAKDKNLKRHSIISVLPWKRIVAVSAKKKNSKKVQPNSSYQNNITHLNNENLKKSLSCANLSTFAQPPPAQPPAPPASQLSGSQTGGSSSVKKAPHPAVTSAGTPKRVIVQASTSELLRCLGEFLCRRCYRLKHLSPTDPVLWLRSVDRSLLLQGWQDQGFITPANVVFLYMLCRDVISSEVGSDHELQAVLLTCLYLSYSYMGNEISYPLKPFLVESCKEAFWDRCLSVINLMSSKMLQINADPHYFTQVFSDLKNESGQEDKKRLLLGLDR
CAL PDZ FP-2 – blocks peptide binding to the human CAL PDZ domain | purified CAL PDZ, TMR-peptide fluorescence polarization, 1 h | inhibition, % at 24.9 µM | 300,000 tested, 0.92% active | AID 602252;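 active means mean inhibition of at least 30% with at least half of replicates also reaching 30%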;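 further: 0% = DMSO neutral control and 100% = excess unlabeled competitor peptide PRC23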
N-glyco inh – blocks N-linked glycosylation in D54 reporter cells; D54 ERlucT glycosylation luciferase reporter, 24 h; percent of 100 nM tunicamycin response; reporter increase, % at 12.5 µM; 360,000 tested, 0.23% active; AID 588692;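 active means mean luciferase reporter signal, scaled so untreated is 0 and the glycosylation-blocking control 100, at or above a set limit in every replicate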;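 further: luciferase carries N-glycosylation sites so blocking glycosylation raises the light; 0% = median of neutral control wells and 100% = median of 100 nM tunicamycin wells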
Starred values were filed as active, the others as inactive; ? = inconclusive; nt = no result shown. This is a sample that favours compounds with a hit; in the whole collection about 1.4% have one here.

SMILES	CAL PDZ FP-1	PvdQ acylase	Vif imaging	CDK5 inh	CAL PDZ FP-2	N-glyco inh
c1ccn2cc(-c3ccc4c(c3)OCCO4)nc2c1	-2	?	-2	6	nt	-17
Cc1ccc(C(=O)NCCCN2CCOCC2)cc1N1CCCC1=O	nt	-12	14	1	40*	2
CC(C)Oc1ccc(F)cc1-c1cc(C(=O)Nc2ccccc2)[nH]n1	nt	nt	0	nt	nt	-1
C=C(C)CNC(=S)N/N=C/C1=CCC2CC1C2(C)C (stereo unspecified)	0	-10	1	-1	49*	-7
COc1cc(OC)c(C(=O)Nc2cccc3ccccc23)cc1OC	-2	-15	-2	0	33*	5
COc1ccc(CC(=O)Nc2cc(S(=O)(=O)Nc3ccc(OC)cc3)ccc2OC)cc1	-2	-4	-12	0	-6	-3
CCOc1ccccc1CN1CCC(n2nccc2NC(=O)C2CCCC2)CC1	112*	-5	7	-2	5	-2
Cc1ccnc(NC(=O)C(Cc2ccccc2)NC(=O)c2ccccc2)c1 (stereo unspecified)	0	-8	-3	-1	nt	25*
CCCCn1nnc(NC(=O)c2ccc([N+](=O)[O-])cc2Cl)n1	0	-12	1	-1	67*	0
CCc1ccccc1NC(=O)c1cnn(-c2ccccc2)c1C	nt	-4	-6	1	75*	-5
N=C1SCC(=O)N1c1ncc(Cc2ccc(F)cc2)s1	-1	-8	8	-1	-5	8
Cc1ccc(OCCCC(=O)NNC(=O)c2ccccn2)cc1	0	-23	4	-2	-2	-1
O=C(C1=C(O)C(=O)N(CC2CCCO2)C1c1ccccc1)c1ccco1 (stereo unspecified)	-1	-10	-5	1	-3	-1
CCC(CC)CN1CCC(CN2C(=S)NC[C@@H]2CC(C)C)CC1	1	-1	nt	0	-1	2
CCCNC(=O)c1ccccc1NS(=O)(=O)c1ccc2c(c1)OCCO2	-2	-15	0	-2	69*	0
CCC(C)(C)C1CCc2[nH]nc(C(=O)NCc3ccccn3)c2C1 (stereo unspecified)	-2	-2	nt	22	-4	-2
CC(C)Cn1nc(NC(=O)C(C)(C)C)c2cc3ccccc3nc21	-2	10	-7	-2	nt	0
COCCSc1nnc(NC(=O)Cc2ccc(OC)cc2)s1	0	-3	6	-2	49*	1
C=C1C(=O)O[C@@H]2[C@H]1[C@@H](OC(=O)/C(C)=C/C)C/C(C)=C\C(=O)/C=C(\C)[C@@H]2O	-1	-5	97*	1	-1	8
CSc1cccc(CN2CCCC(CNC(=O)c3ccco3)C2)c1 (stereo unspecified)	-1	-12	-4	-3	146*	0
CC(=O)Nc1ccc(S(=O)(=O)N2CCC(N3CCCCC3)CC2)cc1	-3	7	2	-1	-2	-2
CC1CN(S(=O)(=O)c2ccc(CN3C(=O)c4cccnc4C3=O)cc2)c2ccccc2O1 (stereo unspecified)	-1	6	-3	0	-2	1
CCc1nc2ccc(C(=O)NCCc3ccccn3)cn2c1N(C)CCC(C)C	nt	nt	-9	nt	nt	-1
COCCSc1nnc(NC(=O)Cc2ccc(OC)c(OC)c2)s1	-23	-3	-3	-3	1	1
Cc1ccc(CC(=O)Nc2ccc(S(=O)(=O)Nc3ncccn3)cc2)cc1	-2	-16	7	-1	3	0
SMILES	CAL PDZ FP-1	PvdQ acylase	Vif imaging	CDK5 inh	CAL PDZ FP-2	N-glyco inh
COC(=O)C1SCC2C(=O)N(Cc3cccc(C)c3)CC(=O)N21 (stereo unspecified)	-2	-6	128*	-1	-3	-2
Cc1cc(=O)n2nc(N3CCC(C(=O)NCCc4ccc(Cl)cc4)CC3)sc2n1	-1	-14	11	0	68*	3
COc1ccccc1-[n+]1c(C)cc(/C=C2\Sc3ccccc3N2C)cc1C	4	10	nt	0	53*	-18
O=[N+]([O-])c1ccc(N2CCCC2)cc1NC1CC1	-1	-10	-18	nt	36*	-2
CC(C)NC1=C(Cl)C(=O)c2ccccc2C1=O	-2	-1	63*	-2	-2	-6
Cc1cccn2c(=O)c3cc(C(=O)N4CCCC(C)C4)sc3nc12 (stereo unspecified)	-4	-15	-1	4	-3	0
O=C(NCc1cccnc1)/C(=C/c1ccc(-c2cccc(C(F)(F)F)c2)o1)NC(=O)c1ccccc1	32	-13	7	-2	42*	2
O=C1/C(=C/c2cccc([N+](=O)[O-])c2)CCc2ccccc21	-1	4	136*	nt	-3	12
O=C(CSc1nnc(CNC(=O)c2c(F)cccc2Cl)o1)NC1CCCC1	-1	-16	-3	0	74*	1
COc1nc(=O)n(C2C=CC(=O)O2)cc1F (stereo unspecified)	nt	nt	0	nt	nt	33*
COc1cc(C2C=C(c3cccs3)Nc3ncnn32)cc(OC)c1OC (stereo unspecified)	1	-1	2	1	33*	7
CC(C)(C)c1ccc(C(=O)N2CCC2(C)C(=O)NCc2ccc3c(c2)OCO3)cc1 (stereo unspecified)	nt	nt	-29	nt	nt	0
COc1ccc(OC)c(NC(=O)C2(C)CCN2C(=O)C2(c3ccccc3)CCCC2)c1 (stereo unspecified)	nt	nt	-3	nt	nt	-3
Cc1ccc(C)c(NC(=O)CSc2c(C)n[nH]c2C)c1	16	-17	3	0	61*	0
O=C(c1ccc(=O)[nH]c1)N1CCN(S(=O)(=O)c2ccc3ccccc3c2)CC1	-1	-11	12	-1	-15	2
Cc1cc(C)cc(C(=O)OCC(=O)Nc2ncccn2)c1	0	-8	56*	1	-9	2
O=C(COc1ccc(S(=O)(=O)N2CCOCC2)cc1Cl)NCCN1CCOCC1	-3	-2	-4	0	-2	2
